According to ChEMBL document CHEMBL1142980, “Quinols as novel therapeutic agents. 7.1 Synthesis of antitumor 4-[1-(arylsulfonyl-1H-indol-2-yl)]-4-hydroxycyclohexa-2,5-dien-1-ones by Sonogashira reactions” (J Med Chem, 2007):

Columns and labels:
[1] = Growth inhibition of NCI60 cells; format: functional; settings: Homo sapiens; for CC50: read-out: LC50 (the source's name)
Outline: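 Run in the NCI in vitro 60 human cancer cell line panel. Potency is given as mean GI50 and mean LC50 (µM) across the panel. Individual lines with LC50 below 1 µM are reported separately.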

[2] = tested on: HCT-116; assay: Growth inhibition of human HCT116 cells after 72 hrs by MTT assay; format: functional, cell-based; settings: HCT-116, 72 h, read-out: LC50 (the source's name)
Outline: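 Human cancer cells given 72 h continuous drug exposure, growth measured by MTT assay; part of a preliminary five-line screen (colon HCT-116, HT29; breast MCF-7, MDA 468; non-small cell lung A549).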

[3] = tested on: CAKI-1; assay: Growth inhibition of human CAKI1 cells after 72 hrs by MTT assay; format: functional; settings: CAKI-1, 72 h, read-out: LC50 (the source's name)
[4] = Growth inhibition of human LOXIMV1 cells after 72 hrs by MTT assay; format: functional; settings: LOX IMV1, 72 h, read-out: LC50 (the source's name)
[5] = tested on: ACHN; assay: Growth inhibition of human ACHN cells after 72 hrs by MTT assay; format: functional; settings: read-out: LC50 (the source's name)
[6] = tested on: SK-MEL-5; assay: Growth inhibition of human SKMEL5 cells after 72 hrs by MTT assay; format: functional; settings: SK-MEL-5, 72 h, read-out: LC50 (the source's name)
[7] = tested on: BT-549; assay: Growth inhibition of human BT549 cells after 72 hrs by MTT assay; format: functional; settings: BT-549, 72 h, read-out: LC50 (the source's name)
[8] = tested on: A498; assay: Growth inhibition of human A498 cells after 72 hrs by MTT assay; format: functional; settings: A498, 72 h, read-out: LC50 (the source's name)

SMILES | GI50 [1] | CC50 [1] | CC50 [2] | CC50 [3] | CC50 [4] | CC50 [5] | CC50 [6] | CC50 [7] | CC50 [8]
O=C1C=CC(O)(c2nc3ccccc3s2)C=C1 | 230 nM | 3390 nM |  |  |  |  |  |  | 
O=C1C=CC(O)(c2cc3ccccc3n2S(=O)(=O)c2ccccc2)C=C1 | 39 nM | 2950 nM | 30 nM | 50 nM |  |  |  |  | 
Cc1ccc(S(=O)(=O)n2c(C3(O)C=CC(=O)C=C3)cc3ccccc32)cc1 | 110 nM | 7240 nM | < 10 nM |  | < 10 nM | 40 nM |  |  | 
O=C1C=CC(O)(c2cc3ccccc3n2S(=O)(=O)c2cccnc2)C=C1 | 410 nM | 14100 nM | 290 nM |  |  |  |  |  | 
COC(=O)CCc1ccc(S(=O)(=O)n2c(C3(O)C=CC(=O)C=C3)cc3ccccc32)cc1 | 680 nM | 22900 nM | 20 nM |  |  |  | 600 nM |  | 
COC(=O)CCc1ccc(S(=O)(=O)n2c(C3(O)C=CC(=O)C=C3)cc3ccc(F)cc32)cc1 | 500 nM | 10500 nM | 720 nM |  | 810 nM |  |  | 740 nM | 
O=C1C=CC(O)(c2cc3ccc(F)cc3n2S(=O)(=O)c2ccc(CCC(=O)O)cc2)C=C1 | 2500 nM | 29500 nM |  |  |  |  |  |  | 
CN(C)c1cccc2c(S(=O)(=O)n3c(C4(O)C=CC(=O)C=C4)cc4ccccc43)cccc12 | 190 nM | 13200 nM |  |  |  | 410 nM |  |  | 60 nM
O=C1C=CC(O)(c2cc3ccccc3n2S(=O)(=O)c2ccc(CCC(=O)O)cc2)C=C1 | 2340 nM | 23400 nM |  |  |  |  |  |  | 
CCOC(=O)Nc1ccc(S(=O)(=O)n2c(C3(O)C=CC(=O)C=C3)cc3ccccc32)cc1 | 190 nM | 7580 nM | 295 nM |  |  | 600 nM |  |  | 
O=C1C=CC(O)(c2cc3cnccc3n2S(=O)(=O)c2ccccc2)C=C1 | 340 nM | 13800 nM | 930 nM | 470 nM |  |  |  |  | 
Cc1ccc(S(=O)(=O)n2c(C3(O)C=CC(=O)C=C3)cc3ccncc32)cc1 | 170 nM | 5750 nM | < 10 nM |  | 60 nM | 50 nM |  |  | 
O=C1C=CC(O)(c2cc3ccc(F)cc3n2S(=O)(=O)c2ccccc2)C=C1 | 16 nM | 2240 nM |  |  |  |  |  |  | 
